Assay results as given in paper PMC8332596 (Clinical Pharmacokinetics, 2021).
Where two headings read alike, the source gives them in different places.

Tests used:
[1] = Safety and tolerability after a single subcutaneous dose of tirzepatide 5 mg; format: in vivo, human; settings: single 5 mg SC
Summary of the method: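 Open-label phase I single-dose study in adults aged 18–85 y with BMI 19.0–40.0 kg/m2, grouped by MDRD eGFR. ESRD subjects were dialysed on high-flux polysulfone membranes. AEs were recorded at screening and on days 1, 2, 3, 4, 5, 8, 15 and ≥28. Glucose was checked predose, at 12–336 h and on day ≥28, with hypoglycaemia defined per ADA guidance. ISRs were assessed to 48 h. Labs (incl. amylase/lipase), vitals and ECGs were taken at set visits.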

[2] = Immunogenicity: antidrug antibodies in serum; format: in vivo, human; settings: single 5 mg SC, maximum of 30 days of ADA monitoring postdose
[3] = format: in vivo, human; settings: single 5 mg SC; for tmax median of differences (90% CI): Hodges–Lehmann; for tmax: median (range)
Summary of the method: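 Single SC 5 mg dose given on day 1. Plasma was drawn predose and at 8, 12, 24, 48, 72, 96, 168, 336 and 648 h, then stored at about −70 °C. Drug was immunoprecipitated and quantified by LC–high-resolution MS (HESI, positive ion) over 2.00–500.00 ng/mL. Noncompartmental analysis used actual times, trapezoidal AUClast and log-linear λz. Log AUC/Cmax ratios versus control came from ANOVA with 90% CI; tmax by Hodges–Lehmann.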

[4] = dose range 0.5 to 15 mg, single-dose levels and steady state; cited from earlier work
[5] = cited from earlier work
[6] = once-weekly dulaglutide 1.5 mg; patients with T2D; cited from earlier work
[7] = moderate renal impairment, N = 8
[8] = mild-to-moderate renal impairment

CC[C@H](C)[C@H](NC(=O)[C@H](CC(C)C)NC(=O)[C@H](Cc1c[nH]c2ccccc12)NC(=O)[C@H](CCC(N)=O)NC(=O)[C@@H](NC(=O)[C@H](Cc1ccccc1)NC(=O)[C@H](C)NC(=O)[C@H](CCCCNC(=O)COCCOCCNC(=O)COCCOCCNC(=O)CC[C@H](NC(=O)CCCCCCCCCCCCCCCCCCC(=O)O)C(=O)O)NC(=O)[C@H](CCC(N)=O)NC(=O)[C@H](C)NC(=O)[C@@H](NC(=O)[C@H](CCCCN)NC(=O)[C@H](CC(=O)O)NC(=O)[C@H](CC(C)C)NC(=O)C(C)(C)NC(=O)[C@@H](NC(=O)[C@H](CO)NC(=O)[C@H](Cc1ccc(O)cc1)NC(=O)[C@H](CC(=O)O)NC(=O)[C@H](CO)NC(=O)[C@@H](NC(=O)[C@H](Cc1ccccc1)NC(=O)[C@@H](NC(=O)CNC(=O)[C@H](CCC(=O)O)NC(=O)C(C)(C)NC(=O)[C@@H](N)Cc1ccc(O)cc1)[C@@H](C)O)[C@@H](C)O)[C@@H](C)CC)[C@@H](C)CC)C(C)C)C(=O)N[C@@H](C)C(=O)NCC(=O)NCC(=O)N1CCC[C@H]1C(=O)N[C@@H](CO)C(=O)N[C@@H](CO)C(=O)NCC(=O)N[C@@H](C)C(=O)N1CCC[C@H]1C(=O)N1CCC[C@H]1C(=O)N1CCC[C@H]1C(=O)N[C@@H](CO)C(N)=O [tirzepatide]
number of subjects with AEs related to tirzepatide ([1]; ESRD group (37.5%)): 3 | Abdominal distention ([1]; ESRD, N = 8): 0 (0.0) n (%) | Back pain ([1]; ESRD, N = 8): 0 (0.0) n (%) | Deaths ([1]; ESRD, N = 8): 0 (0.0) n (%) | Diarrhea ([1]; ESRD, N = 8): 0 (0.0) n (%) | Headache ([1]; ESRD, N = 8): 0 (0.0) n (%) | Nausea ([1]; ESRD, N = 8): 1 (12.5) n (%) | Serious AEs ([1]; ESRD, N = 8): 0 (0.0) n (%) | Treatment-emergent AEs ([1]; ESRD, N = 8): 3 (37.5) n (%) | Vomiting ([1]; ESRD, N = 8): 2 (25.0) n (%) | alterations in laboratory, vital signs values, ECGs, or blood glucose monitoring ([1]; all groups): no clinically significant alterations | severe hypoglycemic events ([1]; all groups): no severe hypoglycemic events | discontinuations due to AEs, serious AEs, deaths ([1]; all groups, 45 subjects): No discontinuations due to AEs, serious AEs, or deaths | tolerability ([1]; all treatment groups): well-tolerated | injection-site reactions (ISRs) ([1]; assessed predose and 0, 6, 12, 24, 48 h postdose): No ISRs were reported | number of subjects with AEs related to tirzepatide ([1]; control group (7.1%)): 1 | number of subjects with AEs related to tirzepatide ([1]; mild renal impairment group (37.5%)): 3 | Abdominal distention ([1]; mild renal impairment, N = 8): 0 (0.0) n (%) | Back pain ([1]; mild renal impairment, N = 8): 1 (12.5) n (%) | Deaths ([1]; mild renal impairment, N = 8): 0 (0.0) n (%) | Diarrhea ([1]; mild renal impairment, N = 8): 1 (12.5) n (%) | Headache ([1]; mild renal impairment, N = 8): 0 (0.0) n (%) | Nausea ([1]; mild renal impairment, N = 8): 1 (12.5) n (%) | Serious AEs ([1]; mild renal impairment, N = 8): 0 (0.0) n (%) | Treatment-emergent AEs ([1]; mild renal impairment, N = 8): 3 (37.5) n (%) | Vomiting ([1]; mild renal impairment, N = 8): 0 (0.0) n (%) | number of subjects with AEs related to tirzepatide ([1]; moderate renal impairment group (37.5%)): 3 | Abdominal distention [1, 7]: 1 (12.5) n (%) | Back pain [1, 7]: 1 (12.5) n (%) | Deaths [1, 7]: 0 (0.0) n (%) | Diarrhea [1, 7]: 1 (12.5) n (%) | Headache [1, 7]: 0 (0.0) n (%) | Nausea [1, 7]: 0 (0.0) n (%) | Serious AEs [1, 7]: 0 (0.0) n (%) | Treatment-emergent AEs [1, 7]: 3 (37.5) n (%) | Vomiting [1, 7]: 0 (0.0) n (%) | Abdominal distention ([1]; normal renal function, N = 14): 0 (0.0) n (%) | Back pain ([1]; normal renal function, N = 14): 0 (0.0) n (%) | Deaths ([1]; normal renal function, N = 14): 0 (0.0) n (%) | Diarrhea ([1]; normal renal function, N = 14): 0 (0.0) n (%) | Headache ([1]; normal renal function, N = 14): 1 (7.1) n (%) | Nausea ([1]; normal renal function, N = 14): 0 (0.0) n (%) | Serious AEs ([1]; normal renal function, N = 14): 0 (0.0) n (%) | Treatment-emergent AEs ([1]; normal renal function, N = 14): 1 (7.1) n (%) | Vomiting ([1]; normal renal function, N = 14): 0 (0.0) n (%) | treatment-related AEs ([1]; severe renal impairment group): No treatment-related AEs were reported | Abdominal distention ([1]; severe renal impairment, N = 7): 0 (0.0) n (%) | Back pain ([1]; severe renal impairment, N = 7): 0 (0.0) n (%) | Deaths ([1]; severe renal impairment, N = 7): 0 (0.0) n (%) | Diarrhea ([1]; severe renal impairment, N = 7): 0 (0.0) n (%) | Headache ([1]; severe renal impairment, N = 7): 0 (0.0) n (%) | Nausea ([1]; severe renal impairment, N = 7): 0 (0.0) n (%) | Serious AEs ([1]; severe renal impairment, N = 7): 0 (0.0) n (%) | Treatment-emergent AEs ([1]; severe renal impairment, N = 7): 0 (0.0) n (%) | Vomiting ([1]; severe renal impairment, N = 7): 0 (0.0) n (%) | treatment-emergent antidrug antibodies (ADAs) [2]: No treatment-emergent ADAs were detected | half-life ([3]; human, plasma, sc, 5 mg, t½, ESRD, n = 8, geometric mean (range)): 151 h | tmax median of differences (90% CI) ([3]; ESRD vs normal renal function): 0.00 h | tmax ([3]; ESRD, n = 8): 48.00 (24.00–96.00) h | relationship between exposure (Cmax, AUClast, AUC∞) and MDRD eGFR ([3]; linear regression, eGFR as continuous variable): did not show a relationship | higher AUClast versus control ([3]; mild renal impairment group classified by CLCR (Cockcroft–Gault)): 23% | tmax median of differences (90% CI) ([3]; mild renal impairment vs normal renal function): 0.00 h | t½ ([3]; mild renal impairment, n = 8, geometric mean (range)): 121 (94.6–138) h | tmax ([3]; mild renal impairment, n = 8): 48.00 (12.00–96.00) h | increase in AUCs versus normal renal function ([3]; moderate renal impairment group): 25–29% | geometric mean AUClast higher than control group ([3]; moderate renal impairment vs control, 90% CI 1.04–1.52): 25% | geometric mean AUC∞ higher than control group ([3]; moderate renal impairment vs control, 90% CI 1.07–1.56): 29% | dose dependence of PK [4]: linear and dose-proportional

albiglutide
PK versus subjects with normal renal function [5, 8]: not significantly altered

dulaglutide
HbA1c reduction [6]: ≤ 1.1% | body weight reduction [6]: ≤ 2.7 kg | influence of the extent of renal impairment on PK [5]: not influenced

exenatide
PK changes versus subjects with normal renal function ([5]; subcutaneous, mild-to-moderate renal impairment): clinically acceptable

liraglutide
PK versus subjects with normal renal function [5, 8]: not significantly altered

lixisenatide
differences in PK versus subjects with normal renal function [5, 8]: no significant differences | drug exposure ([5]; severe renal impairment): may be increased

semaglutide
impact of renal impairment on plasma PK ([5]; oral): lack of impact
